From the array DNA melting data of Ke et al. (doi:10.1101/2024.01.08.574731) come the findings set out here.

Data set [1] is described as follows: melting temperature; fluorescence melt of hairpins on a sequencing array, two-state fit, raised by 9.35 °C to match UV melts. The settings on record: sodium 0.088 M. In outline: (§1)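 Bootstrapped two-state fits yielded melting temperature and folding enthalpy for library hairpins. Cy3 fluorescence, with annealed Cy3 and quencher oligos, was imaged on a sequenced MiSeq flow cell in 50 mM Na-HEPES pH 8.0, 25 mM NaCl in 2.5 °C steps up to 60 °C, and normalised to pre-quench Cy3 and to control constructs. Four replicates were combined by inverse variance, and fitted temperatures were raised by 9.35 °C to match UV melts.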

A short description of data set [2]: folding enthalpy; higher = less favourable; fluorescence melt of hairpins on a sequencing array, two-state fit. The settings on record: sodium 0.088 M. In short, it runs like this:
as §1

Regarding GTTGTCGAAAGACATAAC ((((((....)))..))), the Tm in data set [1] is 32.6 °C. Moreover, the folding enthalpy in data set [2] was -13.3 kcal/mol.

As for GCGCAGGGAAACCCGCAC (.((.((....)).)).), the Tm in data set [1] was 37 °C. The folding enthalpy in data set [2] was -17 kcal/mol.

Consider GTCACCGAAAGGTAGGAC ((((((....)))..))), for which, in data set [1], the Tm was found to be 37.4 °C. For the same sequence, the folding enthalpy in data set [2] is -17.2 kcal/mol.

As for GATCTGTATTCAGATC ((((((....)))))), the Tm in data set [1] was determined as 50.4 °C. For the same sequence, the folding enthalpy in data set [2] was -36.3 kcal/mol.

Regarding GATCAGCATCCTGATC ((((((....)))))), the Tm in data set [1] worked out at 48 °C. In data set [2], the folding enthalpy was -32.5 kcal/mol.

For the sequence GATCTAAGGTTAGATC ((((((....)))))), the Tm in data set [1] worked out at 39.3 °C. The folding enthalpy in data set [2] was -31.6 kcal/mol.

As for GCTGAGCGAAAGCTTCGC ((..(((....)))..)), in data set [1], the Tm came out at 49.5 °C. In data set [2], the folding enthalpy is -13.4 kcal/mol.

For GAAACCGAAAGGTCCTTC ((((((....)))..))), in data set [1], the Tm was found to be 30.7 °C. The folding enthalpy in data set [2] was -14.6 kcal/mol.

In the case of GATCCCTGGTGGGATC ((((((....)))))), the Tm in data set [1] was determined as 58.1 °C. Further, the folding enthalpy in data set [2] was -31.1 kcal/mol.

GATCTCCTGGAGATC ((((((...)))))): in data set [1], the Tm is 53.2 °C. Also, the folding enthalpy in data set [2] was -37.3 kcal/mol.

GTCCGCGAAAGCGACGAC ((((((....)))..))): in data set [1], the Tm amounted to 57.6 °C. The folding enthalpy in data set [2] is -14 kcal/mol.

As to GATCGGCAACCGATC ((((((...)))))), the Tm in data set [1] turned out to be 54.6 °C. In addition, in data set [2], the folding enthalpy was -36.7 kcal/mol.

Take GAGTTCCCGAAAGGGCTC (((..(((....)))))): in data set [1], the Tm is 34.1 °C. Besides, the folding enthalpy in data set [2] was -18.3 kcal/mol.

Turning to GAACACGAAAGTGGGTTC ((((((....)))..))), in data set [1], the Tm amounted to 37.1 °C. The folding enthalpy in data set [2] is -16.4 kcal/mol.

Turning to GATCCTCAAAAGGATC ((((((....)))))), the Tm in data set [1] was 51.3 °C. In data set [2], the folding enthalpy is -32.5 kcal/mol.

Regarding GGTTTGGCGAAAGCCACC (((..(((....)))))), the Tm in data set [1] came out at 31.9 °C. The folding enthalpy in data set [2] was -8.59 kcal/mol.

For the sequence GGTAGGGGAAACCCCACC (((.(((....))).))), the Tm in data set [1] is 46.2 °C. In data set [2], the folding enthalpy was -23.7 kcal/mol.

GGTTACGAAAGTAGTACC ((((((....)))..))): in data set [1], the Tm stood at 34.8 °C. Further, the folding enthalpy in data set [2] was -14.8 kcal/mol.

As to GCGTCCGGAAACGAACGC ((((.((....)).)))), in data set [1], the Tm turned out to be 54.7 °C. For the same sequence, in data set [2], the folding enthalpy is -42.8 kcal/mol.

For GTTTTCGGAAACGAGAAC (((.(((....))).))), the Tm in data set [1] turned out to be 41.6 °C. Also, the folding enthalpy in data set [2] was -27.4 kcal/mol.

For the sequence GCCCTTGGAAACGAGGGC (((((.(....).))))), the Tm in data set [1] stood at 57.5 °C. Moreover, in data set [2], the folding enthalpy is -41.4 kcal/mol.

AATCGGAAACGATT (((((....))))): the Tm in data set [1] worked out at 44.5 °C. The folding enthalpy in data set [2] is -22.9 kcal/mol.

As to GATCTGGCCCAGATC ((((((...)))))), in data set [1], the Tm was 49.7 °C. Besides, the folding enthalpy in data set [2] is -35.1 kcal/mol.

Consider GGGAGTGGAAACGCTCCC (((((.(....).))))), for which the Tm in data set [1] came to 58 °C. For the same sequence, in data set [2], the folding enthalpy was -38.9 kcal/mol.

With GATTGAGGAAACCCAATC (((((.(....).))))), the Tm in data set [1] stood at 35.1 °C. Moreover, in data set [2], the folding enthalpy was -29.2 kcal/mol.

In the case of CGTTTTCGGAAACGAACG (((..(((....)))))), in data set [1], the Tm stood at 37 °C. Further, the folding enthalpy in data set [2] was -12.1 kcal/mol.

Turning to GGCGAAGGAAACTTCACC ((.((((....)))).)), the Tm in data set [1] was 42.6 °C. The folding enthalpy in data set [2] is -32.8 kcal/mol.

As to GACCTCGGAAACGAAGTC (((.(((....))).))), the Tm in data set [1] is 34.7 °C. Besides, the folding enthalpy in data set [2] was -24.9 kcal/mol.

GGGTTAACGAAAGTTCCC (((..(((....)))))): in data set [1], the Tm came out at 37.4 °C. Further, in data set [2], the folding enthalpy is -21.2 kcal/mol.

In the case of GCAACTACGAAAGTATGC (((..(((....)))))), the Tm in data set [1] stood at 32.1 °C. Further, in data set [2], the folding enthalpy is -16.5 kcal/mol.
